ChEMBL document CHEMBL3763017, “Synthesis and evaluation of dual antiplatelet activity of bispidine derivatives of N-substituted pyroglutamic acids” (Eur J Med Chem, 2016)
The source made the active and inactive calls. The rule behind the calls is not given here.

What was measured:
[1] = tested on: Mus musculus; experiment: Antithrombotic activity in Swiss albino mouse assessed as protection against collagen-epinephrine induced pulmonary thromboembolism at 30 umol/kg, po after 1 hr; format: functional
Procedure, shortened: (§1)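 Male Swiss albino mice (18–22 g) dosed orally in 0.5% carboxymethyl cellulose 1, 2, 4, 6, 12 or 24 h before challenge. Collagen (150 μg/ml) plus adrenaline (50 μg/ml) injected into the tail vein. Dead or hind-limb-paralysed mice counted over 15 min and expressed as % protection. Ten mice per drug group, five for vehicle.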

[2] = Antiplatelet activity in human platelet rich plasma assessed as inhibition of collagen-induced platelet aggregation at 30 uM preincubated for 5 mins followed by collagen stimulation by turbidimetry; format: functional
Procedure, shortened: (§2)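 Human PRP (1×10^8 platelets/ml) from healthy-donor blood spun at 1000 rpm for 10 min. Pre-treated 5 min with compound or 0.4% DMSO vehicle, then agonist added at 37 °C. Light-transmission aggregometry run at least 5–10 min; % aggregation calculated. Single-point screens at 30 μM, n = 3; mean ± SEM.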

[3] = tested on: Mus musculus; experiment: Antithrombotic activity in Swiss albino mouse assessed as protection against collagen-epinephrine induced pulmonary thromboembolism at 170 umol/kg, po measured upto 5 hrs; format: functional; procedure, shortened: as §1
[4] = tested on: Mus musculus; experiment: Toxicity in Swiss albino mouse assessed as bleeding time at 170 umol/kg, po administered as single dose measured up to 24 hrs (reference value: 3.5 +/- 0.3 mins); format: organism-based; conditions: in vivo
[5] = tested on: Mus musculus; experiment: Antithrombotic activity in ferric chloride-induced Swiss albino mouse arterial thrombosis model assessed as time to occlusion at 170 umol/kg, po; format: functional, organism-based
[6] = tested on: Aorta; experiment: Inhibition of U46619-induced vasocontraction in Sprague-Dawley rat thoracic aoritc rings at 100 nM (reference value: 89.8 +/- 8.5%); format: functional; parameters: scale not given: the % may be the effect or the level left
[7] = Antiplatelet activity in human platelet rich plasma assessed as inhibition of U46619-induced platelet aggregation at 30 uM preincubated for 5 mins followed by U46619 stimulation by turbidimetry; format: functional; procedure, shortened: as §2

| SMILES | Activity [1] [%] | inhibition at 30 µM [2] [%] | further results |
| --- | --- | --- | --- |
| O=C([C@@H]1CCC(=O)N1Cc1ccccc1)N1CC2CC(CN(Cc3ccccc3)C2)C1 | 30 | 44 | – |
| COc1ccc(CN2C(=O)CC[C@H]2C(=O)N2CC3CC(CN(Cc4ccccc4)C3)C2)cc1 | 30 | 10 | – |
| CC(C)(C)OC(=O)N1CC2CC(C1)CN(C(=O)[C@@H]1CCC(=O)N1Cc1ccc(C#N)cc1)C2 | 55 | 11 | – |
| O=C([C@@H]1CCC(=O)N1Cc1ccc(Br)cc1)N1CC2CC(CN(Cc3ccccc3)C2)C1 | 40 | 57 | – |
| CC(C)(C)OC(=O)N1CC2CC(C1)CN(C(=O)[C@@H]1CCC(=O)N1Cc1ccccc1)C2 | 40 | 6 | – |
| CC(=O)Oc1ccccc1C(=O)O [ASPIRIN] | – | – | Activity [3]: 40%; Time [4]: 6.6 min; Activity [5]: inactive |
| O=C(O)CCC/C=C\C[C@@H]1[C@H](CNNC(=O)Nc2ccccc2)[C@H]2CC[C@@H]1O2 | – | – | Activity [6]: 8.4% |
| CC(C)(C)OC(=O)N1CC2CC(C1)CN(C(=O)[C@@H]1CCC(=O)N1Cc1c(Cl)cccc1Cl)C2 | 30 | 3 | – |
| O=C([C@@H]1CCC(=O)N1Cc1c(Cl)cccc1Cl)N1CC2CC(CN(Cc3ccccc3)C2)C1 | 40 | 68 | inhibition at 30 µM [7]: 85% |
| O=C(c1ccccc1)N1CC2CC(C1)CN(C(=O)[C@@H]1CCC(=O)N1Cc1ccccc1Br)C2 | 60 | 25.6 | – |
| Cc1ccc(CN2C(=O)CC[C@H]2C(=O)N2CC3CC(CN(C(=O)c4ccccc4)C3)C2)cc1 | 40 | 20.5 | – |
| Cc1ccc(CN2C(=O)CC[C@H]2C(=O)N2CC3CC(CN(Cc4ccccc4)C3)C2)cc1 | 25 | 7 | – |
